Measured values gathered from unrelated publications.
Each line is one published result; the experiments were not run side by side.
Target: Serine/threonine-protein kinase ULK1 (ULK1, Homo sapiens, UniProt O75385)
Residues used in one study (O75385 1-1050): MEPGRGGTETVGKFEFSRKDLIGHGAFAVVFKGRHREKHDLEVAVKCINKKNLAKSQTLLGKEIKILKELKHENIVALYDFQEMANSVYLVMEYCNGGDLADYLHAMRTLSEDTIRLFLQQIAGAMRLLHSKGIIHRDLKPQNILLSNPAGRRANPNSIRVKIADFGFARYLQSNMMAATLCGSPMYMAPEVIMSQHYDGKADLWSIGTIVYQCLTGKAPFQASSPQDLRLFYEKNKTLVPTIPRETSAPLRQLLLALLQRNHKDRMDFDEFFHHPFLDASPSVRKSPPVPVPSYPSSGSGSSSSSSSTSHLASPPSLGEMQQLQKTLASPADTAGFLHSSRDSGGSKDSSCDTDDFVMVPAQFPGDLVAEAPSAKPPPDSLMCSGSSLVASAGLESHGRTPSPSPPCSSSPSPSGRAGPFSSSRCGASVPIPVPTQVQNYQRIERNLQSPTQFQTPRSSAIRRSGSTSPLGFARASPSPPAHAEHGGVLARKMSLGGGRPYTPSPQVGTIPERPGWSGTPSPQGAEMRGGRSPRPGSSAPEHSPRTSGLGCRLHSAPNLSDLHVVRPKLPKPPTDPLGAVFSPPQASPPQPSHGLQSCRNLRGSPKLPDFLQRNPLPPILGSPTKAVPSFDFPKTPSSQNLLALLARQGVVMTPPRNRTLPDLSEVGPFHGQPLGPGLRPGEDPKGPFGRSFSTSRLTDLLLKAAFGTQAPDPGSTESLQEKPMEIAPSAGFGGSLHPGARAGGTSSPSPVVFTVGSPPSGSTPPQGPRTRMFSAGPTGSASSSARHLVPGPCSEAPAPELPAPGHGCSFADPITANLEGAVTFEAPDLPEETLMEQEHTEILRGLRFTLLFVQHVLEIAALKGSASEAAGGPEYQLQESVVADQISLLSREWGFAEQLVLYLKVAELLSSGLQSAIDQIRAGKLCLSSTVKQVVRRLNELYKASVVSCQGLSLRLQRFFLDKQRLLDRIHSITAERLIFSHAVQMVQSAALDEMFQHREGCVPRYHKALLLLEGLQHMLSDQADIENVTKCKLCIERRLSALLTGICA

| SMILES | assay | setting | remaining binding [%] |
| --- | --- | --- | --- |
| O=C(Nc1c[nH]nc1C(=O)NC1CCNCC1)c1cc(F)cc(F)c1 | binding, competition with immobilised ligand | 1 µM | 100 |
| CN(C)c1ncc(F)c(-c2cnn3ncccc23)n1 | binding | 1 µM | 80 |
| CNC(=O)[C@@H]1CC[C@@H](n2c(-c3ccc4cnccc4c3)nc3ccc(C(=O)NCc4cccc(C(N)=O)c4)cc32)C1 | binding, competition with immobilised ligand | 1 µM | 100 |
| COc1ncc2cc3ccccc3nc2c1C#N | cell-free assay, competition with immobilised ligand | 5 µM | 93 |
| COc1ccnn2ncc(-c3ccnc(N(C)C)n3)c12 | binding | 1 µM | 100 |
| O=C1CCc2cc(Nc3cc(OC4CCOCC4)c([N+](=O)[O-])cc3Cl)ccc2N1 | cell-free assay, competition with immobilised ligand | 1 µM | 87 |
| Cc1cnc(Nc2ccc(C(=O)N3CCC(N4CCCC4)CC3)cc2)nc1-c1cc2ccccc2s1 | binding, competition with immobilised ligand | 1 µM | 1.2 |
| COc1ccc2c(O[C@@H]3C[C@H]4C(=O)N[C@]5(C(=O)O)CC5/C=C\CCCCC[C@H](NC(=O)OC5CCCC5)C(=O)N4C3)cc(-c3csc(NC(=O)C(C)C)n3)nc2c1C (stereo partly drawn) | cell-free assay, competition with immobilised ligand | 1 µM | 93 |
| CN(C)c1nccc(-c2cnn3ncccc23)n1 | binding | 1 µM | 96 |
| CNCc1ccccc1-c1csc([C@H](C)Nc2nc(C)nc3cc(OC)c(OC)cc23)c1 | cell-free assay, competition with immobilised ligand | 1 µM | 91 |
| CCN1CCN(Cc2ccc(C(=O)Nc3ccc(C)c(Oc4ccc5c(c4)CC(=O)N5)c3)cc2C(F)(F)F)CC1 | binding, competition with immobilised ligand | 1 µM | 100 |
| O=C(NCCCN1CCOCC1)c1ccc(Nc2ncc(Cl)c(-c3ccc(Cl)s3)n2)cc1 | binding, competition with immobilised ligand | 1 µM | 3.5 |
| COc1cnc(Nc2cccc(S(N)(=O)=O)c2)nc1N1CCN(c2ccccc2)C(=O)C1 | binding, competition with immobilised ligand | 1 µM | 67 |
| O=C(NCCCN1CCOCC1)c1ccc(Nc2nccc(-c3cc4ccccc4s3)n2)cc1 | binding, competition with immobilised ligand | 1 µM | 52 |
| N[C@H]1CCN(c2nccc(-c3cnn4ncccc34)n2)C1 | binding | 1 µM | 100 |
| CN(C)CC#Cc1ccc(OCCCc2sc(N3CCc4cccc(C(=O)Nc5nc6ccccc6s5)c4C3)nc2C(=O)O)c(F)c1 | cell-free assay, competition with immobilised ligand | 1 µM | 100 |
| FC(F)(F)Oc1cccc(-c2cnc3ccc(-c4ccncc4)nn23)c1 | binding, competition with immobilised ligand | 5 µM | 82 |
| CN(c1nccc(-c2cnn3ncccc23)n1)C1CC1 | binding | 1 µM | 85 |
| C[C@@H]1CN(c2cc(-c3nn(C)c4ccc(OC5(C)CC5)cc34)ncn2)C[C@H](C)O1 | cell-free assay, competition with immobilised ligand | 1 µM | 76 |
| CC1CCCN1c1nccc(-c2cnn3ncccc23)n1 (stereo not drawn) | binding | 1 µM | 97 |
| CS(=O)(=O)N1CCCC(NC(=O)[C@H](CCC2CCCCC2)NC(=O)c2ccc(CNC(=O)c3cnc4ccccn34)cc2)C1 (stereo partly drawn) | cell-free assay, competition with immobilised ligand | 0.1 µM | 83 |
